{"source": "ChEMBL document CHEMBL1255290", "about": "“Characterization of a novel human immunodeficiency virus type 1 protease inhibitor, A-790742” (Antimicrob Agents Chemother, 2008)", "key": {"[1]": {"tested_on": "Human immunodeficiency virus 1", "test": "Antiviral activity against HIV1 isolate 7 infected in human MT4 cells obtained from protease inhibitor-resistant patient harboring protease L10I, M46M/L, G48V, I54V, L63P, A71V, I72M, V77I, V82A, L90M, I93L mutation derived from viral passages with Lopinavir assessed as reduction in viral cytopathogenicity treated 1 hr post infection measured 5 days post infection by MTT assay relative to wild …", "format": "functional"}, "[2]": {"tested_on": "Human immunodeficiency virus 1", "test": "Antiviral activity against HIV1 isolate 9 infected in human MT4 cells obtained from protease inhibitor-resistant patient harboring protease L10I, I15I/V, K20R, L33F, E35D, M36I, N37D, R41K, K43I, M46I, I54V, I62V, L63P, A71T, I72T, V82A, I84V, L90M, I93L mutation derived from viral passages with Lopinavir assessed as reduction in viral cytopathogenicity treated 1 hr post infection measured 5 days …", "format": "functional"}, "[3]": {"tested_on": "Human immunodeficiency virus 1", "test": "Antiviral activity against HIV1 isolate 10 infected in human MT4 cells obtained from protease inhibitor-resistant patient harboring protease L10I, I13V, K20R, L33F, E35D, M36I, N37D, I54L, Q58E, I62V, L63P, A71V, V82A, I84V, L90M mutation derived from viral passages with Lopinavir assessed as reduction in viral cytopathogenicity treated 1 hr post infection measured 5 days post infection by MTT …", "format": "functional"}, "[4]": {"tested_on": "Human immunodeficiency virus 1", "test": "(§1) Antiviral activity against HIV1 pNL4-3 infected in human MT4 cells derived from 5 viral passages with 12 nM A-790742 harboring protease I84V mutation assessed as reduction in viral cytopathogenicity treated 1 hr post infection measured 5 days post infection by MTT assay relative to wild type HIV1 pNL4-3", "format": "functional", "how_it_was_run": "(§2)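 Selection: MT-4 cells infected with parental pNL4-3 or RF (MOI 0.003, 2 h), then passaged under rising selecting drug whenever supernatant p24 (ELISA) exceeded 10 ng/ml. Passage viruses titred by TCID50 (Spearman-Karber). Assay: 10^6 MT-4 cells infected at MOI 0.003 for 1 h, washed, and seeded at 10^4 cells/well with eight serial dilutions, triplicate, 0.5% DMSO final. Day-5 MTT read-out; EC50 fold-change versus parental wild type.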"}, "[5]": {"tested_on": "Human immunodeficiency virus 1", "test": "as §1, with “from 6” for “from 5”, “with 16” for “with 12”", "format": "functional", "how_it_was_run": "as §2"}, "[6]": {"tested_on": "Human immunodeficiency virus 1", "test": "as §1, with “from 7” for “from 5”, “with 32” for “with 12”", "format": "functional", "how_it_was_run": "as §2"}, "[7]": {"tested_on": "Human immunodeficiency virus 1", "test": "as §1, with “from 8” for “from 5”, “with 50” for “with 12”, “protease V82V/L,” for “protease”", "format": "functional", "how_it_was_run": "as §2"}, "[8]": {"tested_on": "Human immunodeficiency virus 1", "test": "as §1, with “from 10” for “from 5”, “with 140” for “with 12”, “protease V82V/L and” for “protease”", "format": "functional", "how_it_was_run": "as §2"}, "[9]": {"tested_on": "Human immunodeficiency virus 1", "test": "as §1, with “from 18” for “from 5”, “with 900” for “with 12”, “protease L33F, K45I, A71A/V, V77V/I, V82L,” for “protease”", "format": "functional", "how_it_was_run": "as §2"}, "[10]": {"tested_on": "Human immunodeficiency virus 1", "test": "as §1, with “from 21” for “from 5”, “with 2000” for “with 12”, “protease L23I, L33F, K45I, A71A/V, V77I, V82L,” for “protease”", "format": "functional", "how_it_was_run": "as §2"}, "[11]": {"tested_on": "Human immunodeficiency virus 1", "test": "(§3) Antiviral activity against HIV1 RF infected in human MT4 cells derived from 8 viral passages with 52 nM A-790742 harboring protease V75I mutation assessed as reduction in viral cytopathogenicity treated 1 hr post infection measured 5 days post infection by MTT assay relative to wild type HIV1 RF", "format": "functional", "how_it_was_run": "as §2"}, "[12]": {"tested_on": "Human immunodeficiency virus 1", "test": "as §3, with “10” for “8”, “160” for “52”, “A71V, V82G” for “V75I”", "format": "functional", "how_it_was_run": "as §2"}, "[13]": {"tested_on": "Human immunodeficiency virus 1", "test": "as §3, with “15” for “8”, “500” for “52”, “M46I, L63P, A71V, V82G” for “V75I”", "format": "functional", "how_it_was_run": "as §2"}, "[14]": {"tested_on": "Human immunodeficiency virus 1", "test": "(§4) Antiviral activity against HIV1 P9 infected in human MT4 cells derived from viral passages with A-790742 harboring protease V82V/L and I84V mutation assessed as reduction in viral cytopathogenicity treated 1 hr post infection measured 5 days post infection by MTT assay relative to wild type HIV1 pNL4-3", "format": "functional", "how_it_was_run": "(§5)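 For the assay, 10⁶ MT-4 cells were infected at MOI 0.003, washed after 1 h, and plated at 10⁴ cells/well with eight serial compound dilutions in triplicate (0.5% DMSO final). MTT cytopathic read-out at day 5; EC50 from dose-response fitting.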"}, "[15]": {"tested_on": "Human immunodeficiency virus 1", "test": "as §4, with “P21” for “P9”, “L23I, L33F, K45I, A71A/V, V77I, V82L,” for “V82V/L”", "format": "functional", "how_it_was_run": "as §5"}, "[16]": {"tested_on": "Human immunodeficiency virus 1", "test": "Antiviral activity against HIV1 P13 infected in human MT4 cells derived from viral passages with A-790742 harboring protease M46I, L63P, A71V, and V82G mutation assessed as reduction in viral cytopathogenicity treated 1 hr post infection measured 5 days post infection by MTT assay relative to wild type HIV1 RF", "format": "functional", "how_it_was_run": "as §5"}, "[17]": {"tested_on": "Human immunodeficiency virus 1", "test": "Antiviral activity against HIV1 clone1 infected in HEK293 cells harboring A-790742-selected protease I84V mutation assessed as reduction in viral replication by luciferase reporter gene assay relative to wild type HIV1 pNL4-3", "format": "functional", "how_it_was_run": "(§6)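 Single-cycle assay: HEK-293 cells were cotransfected with luciferase-reporter HIV-1 protease clones plus a VSV-G expression vector. After 4 h, cells were replated at 2 × 10⁴/well over serial inhibitor dilutions in triplicate. Pseudovirus collected at 48 h infected fresh HEK-293 (10⁴/well). Luciferase read 48 h later gave % inhibition versus untreated and EC50. Fold change against WT pNL4-3-Luc (clones 1-4) or RF-Luc (clone 5) is the mean of three experiments.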"}, "[18]": {"tested_on": "Human immunodeficiency virus 1", "test": "Antiviral activity against HIV1 clone3 infected in HEK293 cells harboring A-790742-selected protease L33F, K45I, V82L, and I84V mutation assessed as reduction in viral replication by luciferase reporter gene assay relative to wild type HIV1 pNL4-3", "format": "functional", "how_it_was_run": "as §6"}, "[19]": {"tested_on": "Human immunodeficiency virus 1", "test": "Antiviral activity against HIV1 clone4 infected in HEK293 cells harboring A-790742-selected protease L33F, A71V, G73S, V77I, V82L, and I84V mutation assessed as reduction in viral replication by luciferase reporter gene assay relative to wild type HIV1 pNL4-3", "format": "functional", "how_it_was_run": "as §6"}, "[20]": {"tested_on": "Human immunodeficiency virus 1", "test": "Antiviral activity against HIV1 clone5 infected in HEK293 cells harboring A-790742-selected protease L63P, A71V, and V82G mutation assessed as reduction in viral replication by luciferase reporter gene assay relative to wild type HIV1 RF", "format": "functional", "how_it_was_run": "as §6"}, "[21]": {"tested_on": "Human immunodeficiency virus 1", "test": "Antiviral activity against HIV1 isolate 6 infected in human MT4 cells obtained from protease inhibitor-resistant patient harboring protease L10I, L24I, M46I, I54V, K55R, Q58E, L63P, I64V, A71V, V82A, T91A mutation derived from viral passages with Lopinavir assessed as reduction in viral cytopathogenicity treated 1 hr post infection measured 5 days post infection by MTT assay relative to wild type …", "format": "functional"}, "[22]": {"tested_on": "Human immunodeficiency virus 1", "test": "Antiviral activity against wild-type HIV1 pNL4-3 infected in human MT4 cells assessed as reduction in viral cytopathogenicity treated 1 hr post infection measured 5 days post infection in presence of 50% human serum by MTT assay", "format": "functional, organism-based", "settings": "Human immunodeficiency virus 1, pNL4-3, MT4"}, "[23]": {"tested_on": "Human immunodeficiency virus 1", "test": "Antiviral activity against wild-type HIV1 RF infected in human MT4 cells assessed as reduction in viral cytopathogenicity treated 1 hr post infection measured 5 days post infection in absence of human serum by MTT assay", "format": "functional, organism-based", "settings": "Human immunodeficiency virus 1, RF", "how_it_was_run": "as §5"}, "[24]": {"tested_on": "Human immunodeficiency virus 1", "test": "(§7) Antiviral activity against HIV1 A17 infected in human MT4 cells harboring protease L10F, V32I, M46I, I47V, Q58E, and I84V mutation derived from viral passages with Lopinavir assessed as reduction in viral cytopathogenicity treated 1 hr post infection measured 5 days post infection by MTT assay", "format": "functional, organism-based", "settings": "Human immunodeficiency virus 1, A17, MT4", "how_it_was_run": "as §5"}, "[25]": {"tested_on": "Human immunodeficiency virus 1", "test": "as §7, with “P25” for “A17”, “L10F, G16E,” for “L10F,”, “I47A, H69Y, I84V,” for “I47V, Q58E,”, “T91S” for “I84V”", "format": "functional, organism-based", "settings": "Human immunodeficiency virus 1, P25, MT4", "how_it_was_run": "as §5"}, "[26]": {"tested_on": "Human immunodeficiency virus 1", "test": "Antiviral activity against HIV1 isolate 2 infected in human MT4 cells obtained from protease inhibitor-resistant patient harboring protease L10I, I15V, G16E, K20R, E35D, M36I, R41K, I54A, R57K, Q61D, A71V, I72R, V82A, L89I, L90M, Q92K mutation derived from viral passages with Lopinavir assessed as reduction in viral cytopathogenicity treated 1 hr post infection measured 5 days post infection by …", "format": "functional"}, "[27]": {"tested_on": "Human immunodeficiency virus 1", "test": "Antiviral activity against HIV1 isolate 3 infected in human MT4 cells obtained from protease inhibitor-resistant patient harboring protease L10I, E35D, N37D, […], I54V, L63P, A71V, T74P, I84V, L90M, I93L mutation derived from viral passages with Lopinavir assessed as reduction in viral cytopathogenicity treated 1 hr post infection measured 5 days post infection by MTT assay relative to wild type …", "format": "functional"}, "[28]": {"tested_on": "Human immunodeficiency virus 1", "test": "Antiviral activity against HIV1 isolate 4 infected in human MT4 cells obtained from protease inhibitor-resistant patient harboring protease N37T, M46I, Q58E, I64V, T74K, V77I, V82F, L90M mutation derived from viral passages with Lopinavir assessed as reduction in viral cytopathogenicity treated 1 hr post infection measured 5 days post infection by MTT assay relative to wild type HIV1 pNL4-3", "format": "functional"}}}
{"smiles": "COC(=O)N[C@H](C(=O)N[C@H](Cc1ccc(-c2ccccn2)cc1)C[C@H](O)[C@H](Cc1ccccc1)NC(=O)[C@@H](N1CCN(Cc2cccc(C(C)(C)O)n2)C1=O)C(C)(C)C)C(C)(C)C", "values": [{"measurement": "Ratio EC50", "setting": "[1]", "value": 2}, {"measurement": "Ratio EC50", "setting": "[2]", "value": 6}, {"measurement": "Ratio EC50", "setting": "[3]", "value": 10}, {"measurement": "Ratio EC50", "setting": "[4]", "value": 4}, {"measurement": "Ratio EC50", "setting": "[5]", "value": 5.3}, {"measurement": "Ratio EC50", "setting": "[6]", "value": 10.7}, {"measurement": "Ratio EC50", "setting": "[7]", "value": 16.7}, {"measurement": "Ratio EC50", "setting": "[8]", "value": 46.7}, {"measurement": "Ratio EC50", "setting": "[9]", "value": 300}, {"measurement": "Ratio EC50", "setting": "[10]", "value": 666.7}, {"measurement": "Ratio EC50", "setting": "[11]", "value": 10.4}, {"measurement": "Ratio EC50", "setting": "[12]", "value": 32}, {"measurement": "Ratio EC50", "setting": "[13]", "value": 100}, {"measurement": "Ratio EC50", "setting": "[14]", "value": 13}, {"measurement": "Ratio EC50", "setting": "[15]", "value": ">2500"}, {"measurement": "Ratio EC50", "setting": "[16]", "value": 72}, {"measurement": "Ratio EC50", "setting": "[17]", "value": 2}, {"measurement": "Ratio EC50", "setting": "[18]", "value": 23}, {"measurement": "Ratio EC50", "setting": "[19]", "value": 158}, {"measurement": "Ratio EC50", "setting": "[20]", "value": 72}, {"measurement": "Ratio EC50", "setting": "[21]", "value": 1}, {"measurement": "EC50", "setting": "[22]", "value": 0.02, "unit": "µM"}, {"measurement": "EC50", "setting": "[23]", "value": 0.005, "unit": "µM"}, {"measurement": "EC50", "setting": "[24]", "value": 0.01, "unit": "µM"}, {"measurement": "EC50", "setting": "[25]", "value": 0.045, "unit": "µM"}, {"measurement": "Ratio EC50", "setting": "[26]", "value": 12}, {"measurement": "Ratio EC50", "setting": "[27]", "value": 33}, {"measurement": "Ratio EC50", "setting": "[28]", "value": 1}]}
